This note sets out measurements from ChEMBL document CHEMBL1122253, “Optically active catecholimidazolines: a study of steric interactions at alpha-adrenoreceptors” (1983).

Each structure is given as a SMILES string.

The species named for test [1] is Rattus norvegicus. Put plainly: Relative value for maximum contraction (10e-5 = 1.0, phenylephrine) of rat aorta. Type of test: functional. In short, it runs like this:
(§1)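 Thoracic aorta: the 2-cm segment distal to the first intercostal artery, cut into strips at 75–80° to the lumen. Strips kept in PSS gassed with 95% O2/5% CO2 […], under 2-g tension with isometric force recording. After 1 h equilibration, one half-maximal phenylephrine challenge, then 1 h re-equilibration. Cumulative concentration-effect curves used about threefold steps, with washout and at least 1 h between curves.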

Test [2] is filed under the species Rattus norvegicus. Kind of test: Negative Log of ED50 used to stimulate alpha adrenergic activity in rat aorta.
Test [3] is filed under the species Rattus norvegicus. Kind of test: Negative Log of ED50 used to inhibit alpha adrenergic activity in rat aorta. It counts as functional. The method, boiled down:
as §1

In turn, `CN1CC[N+](C)=C1Cc1ccc(O)c(O)c1.Cl.F[B-](F)(F)F` gave an IA in the test listed under Rattus norvegicus [1] of 0.81. In addition, in the test filed under Rattus norvegicus [2], the pED50 stood at 5.54.
Molecule `Cl.Oc1ccc(CC2=NCCN2)cc1O` had an IA in the test filed under Rattus norvegicus [1] of 1. The pED50 in the test filed under Rattus norvegicus [2] was found to be 8.59.
`C[C@@H]1CN=C(Cc2ccc(O)c(O)c2)N1.Cl` showed an IA in the test listed under Rattus norvegicus [1] of 0.74. The molecule further gave a pED50 in the test listed under Rattus norvegicus [2] of 6.29.
In the test listed under Rattus norvegicus [1], `Cl.Oc1ccc(CC2=NC[C@H](Cc3ccccc3)N2)cc1O` displayed an IA of 1. The molecule also displayed a pED50 in the test filed under Rattus norvegicus [2] of 4.33.
For `Cl.Oc1ccc(CC2=NC[C@@H](Cc3ccccc3)N2)cc1O`, in that order: 0.91 and 4.44.
The molecule `Cl.Oc1ccc([C@H](O)C2=NCCN2)cc1O` yielded an IA in the test listed under Rattus norvegicus [1] of 1. This molecule also yielded a pED50 in the test listed under Rattus norvegicus [2] of 7.67.
In the test filed under Rattus norvegicus [1], `Cl.Oc1ccc([C@@H](O)C2=NCCN2)cc1O` yielded an IA of 1. Also, the pED50 in the test listed under Rattus norvegicus [2] is given as 8.59.
As to `C[C@H]1CN=C(Cc2ccc(O)c(O)c2)N1.Cl`, in the test filed under Rattus norvegicus [1], the IA was found to be 1. Also, the pED50 in the test listed under Rattus norvegicus [2] stood at 6.32.
Consider `CN1CCN=C1Cc1ccc(O)c(O)c1.Cl`, for which the pED50 in the test filed under Rattus norvegicus [3] came out at 5.84. The molecule also had an IA in the test filed under Rattus norvegicus [1] of 0.85.
